Common to all, as to format: functional
The test system of test [1] is Mycobacterium tuberculosis. Kind of test: Antimycobacterial activity against streptomycin-resistant Mycobacterium tuberculosis H37Rv after 16 to 24 hrs by microplate alamar. Put shortly:
(§1)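 MIC by MABA against Mtb strains resistant to isoniazid, rifampin or streptomycin. Values are averages of two to three independent experiments.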

In test [2] the test system is Mycobacterium tuberculosis. Kind of test: Antimycobacterial activity against isoniazid-resistant Mycobacterium tuberculosis H37Rv after 16 to 24 hrs by microplate alamar. Put shortly: as §1
Test [3] concerns Mycobacterium tuberculosis. Put plainly: Antimycobacterial activity against rifampin-resistant Mycobacterium tuberculosis H37Rv after 16 to 24 hrs by microplate alamar. Summed up: as §1

For ten compounds, MIC results are on record in ChEMBL document CHEMBL1156795, “Rational design of 5-phenyl-3-isoxazolecarboxylic acid ethyl esters as growth inhibitors of Mycobacterium tuberculosis. a potent and selective series for further drug development” (J Med Chem, 2010).

In brackets after ≈: the same amount, converted by molar mass.

Broadly, the MIC is the least concentration at which growth counts as inhibited. Read a high MIC as a less susceptible organism.

In the case of `CCOC(=O)c1cc(-c2cccc(OCc3c(F)cccc3F)c2)on1`, the MIC was 1.1 µM (≈ 0.395 µg/mL) in test [1], 1.1 µM (≈ 0.395 µg/mL) in test [2] and 1 µM (≈ 0.359 µg/mL) in test [3].
Take `NNC(=O)c1ccncc1` [ISONIAZID]: the figures for the MIC in test [1], in test [2] and in test [3] were 0.5 µM (≈ 0.0686 µg/mL), greater than 128 µM and 0.4 µM (≈ 0.0549 µg/mL), respectively.
For the compound `CCOC(=O)c1cc(-c2cccc(OCc3cc(F)ccc3F)c2)on1`, the MIC in test [1] stood at 1.2 µM (≈ 0.431 µg/mL); in test [2] it was 1 µM (≈ 0.359 µg/mL); in test [3], 1 µM (≈ 0.359 µg/mL).
Regarding `CCOC(=O)c1cc(-c2cccc(OCc3cccc(C(F)(F)F)c3F)c2)on1`, the MIC in test [1] came to 1 µM (≈ 0.409 µg/mL); in test [2] it was 0.9 µM (≈ 0.368 µg/mL); in test [3], 1 µM (≈ 0.409 µg/mL).
On to `CCOC(=O)c1cc(-c2cccc(OCc3cccc(Br)c3)c2)on1`, for which the MIC in test [1], in test [2] and in test [3] was 1 µM (≈ 0.402 µg/mL) in each case.
With `CCOC(=O)c1cc(-c2cccc(OCc3ccccc3Cl)c2)on1`, the MIC in test [1], in test [2] and in test [3] was 1 µM (≈ 0.358 µg/mL) throughout.
As for `CCOC(=O)c1cc(-c2cccc(OCc3cccc(C(F)(F)F)c3)c2)on1`, the MIC was 0.9 µM (≈ 0.352 µg/mL) in test [1], 0.9 µM (≈ 0.352 µg/mL) in test [2] and 1 µM (≈ 0.391 µg/mL) in test [3].
On to `CO[C@H]1/C=C/O[C@@]2(C)Oc3c(C)c(O)c4c(O)c(c(/C=N/N5CCN(C)CC5)c(O)c4c3C2=O)NC(=O)/C(C)=C\C=C\[C@H](C)[C@H](O)[C@@H](C)[C@@H](O)[C@@H](C)[C@H](OC(C)=O)[C@@H]1C` [RIFAMPIN], for which the MIC in test [1] is greater than 0.1 µM; in test [2] it was greater than 0.1 µM; in test [3], greater than 32 µM.
Take `CCOC(=O)c1cc(-c2cccc(OCc3cccc(F)c3F)c2)on1`: the MIC in test [1], in test [2] and in test [3] was 1 µM (≈ 0.359 µg/mL) each time.
Take `CN[C@@H]1[C@H](O[C@H]2[C@H](O[C@H]3[C@H](O)[C@@H](O)[C@H](N=C(N)N)[C@@H](O)[C@@H]3N=C(N)N)O[C@@H](C)[C@]2(O)C=O)O[C@@H](CO)[C@H](O)[C@H]1O` [STREPTOMYCIN]: the MIC in test [1] was greater than 32 µM; in test [2] it was 0.4 µM (≈ 0.233 µg/mL); in test [3], 0.2 µM (≈ 0.116 µg/mL).
